# HUVEC inhibit = inhibitors of human endothelial cell proliferation; HUVEC proliferation, CellTiter-Glo luminescence, 72 h; stronger effect = lower value; viability, % at 10 µM (by protocol); 86,000 tested, 1.1% active;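 active = viability at or below 30%; inactive = viability above 30%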;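 note: 100% = median luminescence of DMSO-only cell control wells on each plate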
# HCT116 bCat-KO = beta-catenin-lacking colon tumor cell growth suppression; HCT116 beta-catenin knockout viability, CellTiter-Glo, 60 h; stronger effect = lower value; viability, % at 10 µM; 140,000 tested, 1.5% active; AID 818;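 active = viability at or under a set limit, the compound median less 4 SD, cut at about 6% in these data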;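 note: 0% = Hyamine 1622 control at 20 µM and 100% = untreated cell control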
# Lung fibro prol = blocks proliferation of human lung fibroblasts. LL 47 human lung fibroblast viability, ATP luminescence; stronger effect = lower value. viability, % at 10 µM. 85,000 tested, 1.1% active;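 active = viability at or below 50% in the single dose screen; inactive = viability above 50%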;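 note: compound exposure lasted 72 h before the ATP readout; 100% = median luminescence of untreated cell-only wells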
#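 Test system: LL 47 human lung fibroblasts / Quantity: 1,150 cells in each well / Medium: IMEM growth medium with 15% fetal bovine serum / Incubation: 72 h compound exposure at 37 °C after overnight plating / Detection: CellTiter-Glo luminescence measuring cellular ATP / Read-out: % viability versus median cells-only luminescence / Benchmarks: cell-only wells, no compound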
# H69AR inhibit = blocks growth of human H69AR lung tumor cells; 85,000 tested, 6% active; viability, % at 10 µM; AID 598; H69AR lung tumor viability, ATP luminescence, 72 h; stronger effect = lower value;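 active = viability at or below 40%; inactive = viability above 40%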;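 note: multidrug resistant small cell line overexpressing MRP-1 efflux transporter; 100% = mean luminescence of untreated control wells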
# HCT116 PTEN-null = growth suppressors of cells with PTEN tumor suppressor deletion | 140,000 tested, 1.2% active | viability, % at 10 µM | HCT116 PTEN-null viability, CellTiter-Glo, 60 h; stronger effect = lower value;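 active = viability at or below a set limit, 4 SD under the median of all tested compounds, cut at about 3.7% in these data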;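 note: PTEN knockout HCT116 line with beta catenin targeted HCT116 as companion control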
# An asterisk follows results filed as active; x = no result shown. The entries come from a sample that favours hits as a whole.
SMILES,HUVEC inhibit,HCT116 bCat-KO,Lung fibro prol,H69AR inhibit,HCT116 PTEN-null
Cn1c(=O)c2c(-c3ccccc3)n3c4ccccc4ncc3c2n(C)c1=O,69.8,x,90.9,37.8*,x
CN1CCc2nc3sc(C(=O)C45CC6CC(CC(C6)C4)C5)c(N)c3cc2C1,x,3.5*,x,x,0.6*
Cn1c(O)c(C2=c3ccccc3=NC2=O)sc1=Nc1ccc(Cl)cc1,67.9,45.7,75.7,39.8*,49.7
O=C(c1cccc(F)c1)N1CCCN(C(=O)c2cccc(F)c2)CC1,x,94.1,x,x,98.5
Cc1ccc(O)c(N=NC2=C(O)CC(C)(C)CC2=O)c1,x,4.4*,x,x,5.0
Cc1cc(C)nc(-n2ncc3c2CC(c2ccccc2C)CC3=O)n1 (centres undefined),x,88.2,x,x,84.7
CC(C)NC(=O)c1ccc2c(c1)S(=O)(=O)c1ccccc1C2=O,105.2,104.2,106.8,82.6,102.4
COc1ccc(-c2cn[nH]c2N)cc1OC,92.9,93.6,97.0,90.6,97.7
Cc1cc(N2CCN(Cc3ccccc3)CC2)n2nc(C)c(-c3ccccc3)c2n1,77.2,45.8,92.5,19.2*,60.5
Cc1ccc(S(=O)(=O)c2c(N)n(CCCO)c3nc4ccccc4nc23)cc1,86.6,86.9,95.8,83.3,81.2
O=C(ONc1ccc(N=NC(=O)c2ccccc2O)cc1)c1ccccc1,36.5,36.8,70.1,11.6*,18.2
COc1ccccc1NC(=O)Cn1nnc(-c2ccccc2NC(=O)c2ccco2)n1,38.8,87.8,47.4*,15.9*,102.5
COc1cc2c(cc1OC)CN(C(C)C(=O)N1CCc3ccccc31)CC2 (centres undefined),76.7,58.5,85.8,18.3*,60.5
O=C1/C(=C/c2cccnc2)Oc2cc(OS(=O)(=O)c3ccc(Cl)cc3)ccc21,91.0,88.0,97.7,86.8,88.8
Cn1c(=O)n(Cc2ccccc2)c2ccccc21,x,97.9,x,x,101.6
Cc1cc2nc(SCC(=O)Nc3nonc3C)c3c(c2cc1C)CCCC3,60.1,97.5,74.1,44.4,102.6
Cn1c(=O)n(Cc2ccccc2F)c(=O)c2c1nc1n2CCCN1CCc1ccccc1,90.5,106.2,94.2,x,90.6
CC(C)(C)c1cc(NCCCn2ccnc2)n2ncc(-c3ccc(Cl)cc3)c2n1,8.7*,19.6,44.7*,5.2*,24.5
COc1ccc(NS(=O)(=O)c2ccc3c(c2)oc(=O)n3C)c(OC)c1,97.2,89.0,93.3,93.7,92.9
Cc1ccccc1CS(=O)(=O)c1nnc([C@H](CC(C)C)NC(=O)OC(C)(C)C)o1,73.2,94.3,3.9*,76.1,88.4
CC1(C)CC(=O)c2cc(C(=O)NCc3ccco3)c(=O)n(-c3ccc(Cl)cc3)c2C1,92.6,87.9,47.6*,58.9,86.0
O=C(NCc1cccnc1)/C(=C\c1ccc(-c2ccc(Cl)c(Cl)c2)o1)S(=O)(=O)c1ccccc1,x,1.8*,x,x,1.5*
CN(C)S(=O)(=O)c1ccc(C(=O)Nc2nc(-c3cc4ccccc4o3)cs2)cc1,x,48.8,x,x,54.6
Cc1cc(N/N=C/c2ccc(O)c(C)c2O)nc(-c2ccccc2O)n1,x,1.7*,x,x,1.8*
CCOC(=O)CSC1=C(C#N)C(c2ccccc2OCC)C(C#N)C(=O)N1 (centres undefined),69.6,95.1,93.4,27.3*,91.5
SMILES,HUVEC inhibit,HCT116 bCat-KO,Lung fibro prol,H69AR inhibit,HCT116 PTEN-null
Cc1ccc(C(=O)Nc2ccccc2N2CCN(C(=O)C(C)C)CC2)cc1C,x,83.9,x,x,74.5
COc1ccc(C(=O)c2ccccc2)c2c(O)ccc(C(=O)c3ccccc3)c12,34.4,17.9,91.6,90.6,16.6
COc1ccc(/C=N/Nc2nc(C)c([N+](=O)[O-])c(N(C)c3ccccc3)n2)cc1OC,x,77.9,x,x,85.3
O=C(CN(C1CCCCC1)S(=O)(=O)c1ccc(Cl)cc1)NCc1ccncc1,99.6,70.5,94.5,89.3,67.5
CCCN(CCC)C(=O)Cn1c(=O)n(CCCCC(=O)NC2CCCC2)c(=O)c2ccccc21,93.5,106.0,105.0,74.0,107.3
CCCCn1c(SCc2ccc(Cl)cc2)nc2c1c(=O)[nH]c(=O)n2C,59.2,91.3,90.1,26.7*,78.8
CC(C)(C)c1ccc(Cn2nnc3c(=O)[nH]c(C4CCN(C(=O)Cc5cccs5)CC4)nc32)cc1,41.2,16.2,88.9,50.7,16.8
O=C(Cn1cnc2c(nnn2Cc2ccc(Cl)cc2)c1=O)OCc1ccccc1,95.2,98.8,93.5,90.1,97.7
Cc1cccc2sc(NNC(=O)c3ccc(S(=O)(=O)N4CCCC(C)C4)cc3)nc12 (centres undefined),x,1.9*,x,x,3.9
COc1cc2c(N3CCOCC3)cc(O)c(CC(=O)Nc3ccccc3)c2cc1OC,85.7,99.3,48.2*,82.5,103.7
Cc1ccc(C2=NN(S(C)(=O)=O)C(c3ccc4c(c3)OCO4)C2)cc1 (centres undefined),x,92.9,x,x,98.1
CC(=O)[C@H]1CC[C@H]2[C@@H]3CCC4=CC(=O)CC[C@]4(C)[C@H]3CC[C@]12C,31.8,22.4,90.0,28.9*,43.8

# Source: PubChem
